# Compounds with a hit are over-represented: about 4.5% of the library has one in this group of screens.
# GPR7 antag: GPR7 receptor antagonists, primary screen, cell-based, fluorescence, single concentration; Neuropeptides B/W receptor type 1 (Homo sapiens), P48145; GPR7-expressing cells, fluorescence antagonist assay; inhibition, % at 4.4 µM; 1.1% of 290,000 active; AID 1861, 2009; in the data active = inhibition above about 16%, passing the limit was not always enough;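 also: cells stimulated with the agonist NPW; 0% = agonist with vehicle and 100% = vehicle without agonist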
# CHO parental Ca: ATP-evoked calcium signal inhibitors, parental CHO, primary screen, counter-screen for OX1R antagonist project, cell-based, fluorescence, Fluo-8 calcium dye; parental CHO-K1, ATP-induced calcium, Fluo-8 fluorescence; 0.63% of 330,000 active; inhibition, % at 5.6 µM;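 active = inhibition above that plate's mean sample inhibition plus 3 SD, cut at about 26% in these data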;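 also: 0% = ATP-challenged DMSO wells and 100% = DMSO wells without ATP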
#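 Assay system – parental CHO cells · Reagent – ATP stimulus · Detection – intracellular calcium via Fluo-8 no-wash fluorescent dye · Evaluation – percent inhibition of ATP-evoked calcium rise, normalized to controls · Controls – ATP wells versus no-ATP DMSO wells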
# TAAR1 antagonist: human TAAR1 antagonists, primary screen, Fluo-8 calcium fluorescence, CHO RD-HGA16 cells. 1.5% of 360,000 active. inhibition, % at 3 µM. AID 624466, 2012. antagonist;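 active = inhibition above a per-plate cutoff, the mean inhibition of test compounds on that plate plus 3 SD, cut at about 49% in these data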;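 also: 0% = DMSO plus EC80 beta-PEA response and 100% = DMSO alone without agonist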
# Target sequence (Q96RJ0 whole entry, looked up): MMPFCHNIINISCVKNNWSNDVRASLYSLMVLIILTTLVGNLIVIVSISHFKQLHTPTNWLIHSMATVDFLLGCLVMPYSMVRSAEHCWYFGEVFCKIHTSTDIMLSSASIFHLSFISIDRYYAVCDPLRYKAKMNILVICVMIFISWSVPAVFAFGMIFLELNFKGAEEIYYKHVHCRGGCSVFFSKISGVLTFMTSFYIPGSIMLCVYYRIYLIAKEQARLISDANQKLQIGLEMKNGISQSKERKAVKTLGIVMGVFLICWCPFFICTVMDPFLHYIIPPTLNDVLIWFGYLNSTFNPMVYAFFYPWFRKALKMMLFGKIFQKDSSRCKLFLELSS
#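 Test system – hTAAR1-expressing CHO RD-HGA16 cells, Gα16-coupled · Reagent – β-PEA at EC80 concentration, post-compound challenge · Compound dosing – 3 µM, single point · Timing – 140 s kinetic read after compound, 140 s after agonist · Detection – Fluo-8 intracellular calcium dye fluorescence, real-time kinetic reads · Control set – DMSO and EC80 PEA controls · Repeats – n of 1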
# OX1R antag-1: antagonists of human orexin 1 receptor (OX1R); Orexin/Hypocretin receptor type 1 (Homo sapiens), O43613; OX1R-expressing cells, FRET antagonist read-out; inhibition, % at 6.6 µM; 1.8% of 330,000 active; AID 485270, 2010; in the data active = inhibition mostly above about 38%, no sharp cut-off; inactive = mostly below about 40%;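 also: 0% = agonist challenge alone and 100% = reference antagonist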
# TAAR1 agonist: human TAAR1 agonists, primary screen, Fluo-8 calcium fluorescence, CHO RD-HGA16 cells; Trace amine-associated receptor 1 (Homo sapiens), Q96RJ0; vehicle wells 0%, saturating PEA agonist 100%; activation, % at 3 µM; 0.99% of 360,000 active; AID 624467, 2012;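 active = activation above the mean activation of all test compounds in the run plus 3 SD, cut at about 38% in these data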
#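 Test system: RD-HGA16 (CHO) cells co-expressing Gα16 and hTAAR1 | Doses: Single dose, 3 µM | Schedule: 17-24 h seeding, 75 min 37 °C dye, 30 min RT | Evaluation: % activation from peak over basal fluorescence ratio, DMSO-to-PEA scaled | Technique: Kinetic Fluo-8 calcium fluorescence | Benchmarks: Low control DMSO, high control PEA (EC100)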
# OX1R antag-2: OX1R (HCRTR1) antagonists, primary screen, fluorescence, CHO/OX1R cells, Fluo-8 calcium, orexin A; Orexin/Hypocretin receptor type 1 (Homo sapiens), O43613; Fluo-8 calcium fluorescence; inhibition, % at 5 µM; 0.43% of 330,000 active; AID 434989, 2010;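 active = inhibition above its plate's threshold, mean inhibition of all tested compounds on the plate plus 3 SD, cut at about 37% in these data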;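 also: 0% = orexin A challenge wells and 100% = SB-334867-A antagonist wells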
# OX1R HTRF conf: OX1R (HCRTR1) antagonists, confirmation, cell-based, HTRF; shares compounds with OX1R antag-1; OX1R-expressing cells, HTRF antagonist assay; inhibition, % at 6.6 µM; 49% of 1,800 active; in the data active = inhibition above about 55%;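 also: CHO cells expressing OX1R stimulated with orexin A at about EC80; 0% = agonist challenge alone and 100% = reference antagonist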
# CHO-K1 HTRF cnt: signal inhibition in parental CHO-K1 cells, counter-screen for OX1R antagonist project, cell-based, HTRF | inhibition, % at 6.6 µM | AID 493232, 2011 | HTRF counterscreen | 48% of 1,800 active | shares compounds with OX1R antag-1; in the data active = inhibition above about 17%;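 also: 0% = agonist challenge with vehicle and 100% = vehicle alone without agonist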
# * hit, by the source's call; x = not tested or not shown.
SMILES,GPR7 antag,CHO parental Ca,TAAR1 antagonist,OX1R antag-1,TAAR1 agonist,OX1R antag-2,OX1R HTRF conf,CHO-K1 HTRF cnt
O=C1NCCN1c1ncc([N+](=O)[O-])s1,x,6.3,-12.6,81.7*,1.1,-2.0,62.6*,87.9*
COc1ccc(S(=O)(=O)N2CCN(C(=O)Cc3ccsc3)CC2)cc1,x,x,-17.8,x,1.5,x,x,x
COC(=O)c1cn(NC(=O)Cc2ccc(Cl)c(Cl)c2)c(=O)c2ccccc12,-10.3,-18.3,-14.1,87.2*,3.0,-19.4,80.6*,8.2
O=C(OCC(=O)N1CCCC1)c1cc([N+](=O)[O-])ccc1Cl,6.6,-5.0,-3.1,117.7*,1.6,-6.4,54.6,55.8*
COc1ccc(NS(=O)(=O)c2cc(NC(=O)c3nn(C)c(=O)c4ccccc34)ccc2OC)cc1,3.2,-7.2,35.1,28.8,9.1,-20.1,x,x
CC(=O)c1cccc([N+](=O)[O-])c1,x,-9.2,16.5,4.7,1.9,-10.4,x,x
Cn1nnnc1SCC(=O)Nc1ccccc1[N+](=O)[O-],-4.1,-7.6,-1.6,59.1,6.3,-2.9,x,x
COc1cccc(CNC(=O)[C@H]2CCCN2C(=O)[C@H]2CCCN2C(=O)c2ccccc2)c1,x,x,-8.3,x,6.2,x,x,x
O=C(N/N=C/c1cc([N+](=O)[O-])ccc1N1CCNCC1)c1ccc([N+](=O)[O-])cc1,6.3,-12.2,5.4,77.7*,5.3,-8.0,52.1,68.8*
CCN(CC)c1ccc(N=Nc2nn(C)c(C)c2[N+](=O)[O-])cc1,-8.0,-15.2,-21.5,88.2*,-2.9,-27.0,42.9,29.3*
CCOc1cc(NCCN2CCOCC2)c([N+](=O)[O-])cc1OCC,4.5,-7.3,-3.4,91.0*,-3.6,-25.6,38.2,48.7*
CCCCc1nnn2c1C1c3cc(Br)ccc3CCN1C(=O)C2 (stereo not drawn),x,x,-19.8,x,2.2,x,x,x
Cn1ncc2c(Nc3cccc(Cl)c3)nc(Nc3cccc(Cl)c3)nc21,-24.2,-22.0,0.6,8.3,-1.4,-24.4,x,x
Cc1cc([N+](=O)[O-])ccc1NC(=O)c1csc(C)c1C,-6.3,x,-13.0,x,-4.0,x,x,x
COc1ccccc1CNS(=O)(=O)c1ccc2c(c1)N(C(C)=O)CCO2,1.6,-3.8,-34.1,22.6,2.8,-12.0,x,x
COC(=O)C1=C(C)N(Cc2cccc(C(F)(F)F)c2)C(=NCC2CC2)NC1c1ccccc1C(F)(F)F (stereo not drawn),x,x,15.3,x,9.2,x,x,x
O=C(Nc1ccccn1)c1ccc2ccccc2n1,-7.3,-18.3,2.0,85.6*,-1.1,-2.7,67.9*,-5.4
Cn1c(=O)c2sccc2n2c(CCCC(=O)NCc3ccco3)nnc12,-13.0,0.8,-1.0,8.3,0.9,-7.4,x,x
CCCCNC(=O)c1nc(C2CCN(S(=O)(=O)c3cccc(C(F)(F)F)c3)CC2)oc1-c1cccc(C(F)(F)F)c1,x,x,-3.5,x,0.3,x,x,x
COC(=O)c1nn(-c2ccc(OC)cc2)c(=O)c2c(N)sc(C)c12,-1.5,-11.9,3.9,82.7*,1.9,-19.0,43.2,43.3*
